The structures appear in SMILES notation.

The record followed here is ChEMBL document CHEMBL1143971, “Synthesis, adenosine receptor binding and 3D-QSAR of 4-substituted 2-(2'-furyl)-1,2,4-triazolo[1,5-a]quinoxalines” (Bioorg Med Chem, 2008).

What all share (type): cell-based
Test [1] addresses T1, Adenosine receptor A3 (Homo sapiens) (UniProt P0DMS8).
T1 sequence (whole entry): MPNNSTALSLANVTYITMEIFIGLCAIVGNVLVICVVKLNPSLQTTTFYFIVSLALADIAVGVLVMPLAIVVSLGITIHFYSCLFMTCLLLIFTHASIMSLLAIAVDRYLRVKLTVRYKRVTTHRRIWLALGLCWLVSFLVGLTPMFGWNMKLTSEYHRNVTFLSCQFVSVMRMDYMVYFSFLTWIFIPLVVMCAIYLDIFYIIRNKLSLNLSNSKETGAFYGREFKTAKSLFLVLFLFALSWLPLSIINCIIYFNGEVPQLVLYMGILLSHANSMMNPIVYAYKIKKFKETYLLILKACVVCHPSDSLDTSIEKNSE
In words: Displacement of [3]NECA from human adenosine A3 receptor expressed in HeLa cells at 1 uM. Put shortly: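 At 1 µM test compound, 90 µg membranes were incubated with 30 nM [3H]NECA for 180 min at 25 °C in Tris/EDTA/5 mM MgCl2/adenosine deaminase buffer, pH 7.4. Nonspecific binding with 100 µM (R)-PIA. Result given as % displacement of specific binding.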

The target of test [2] is T2, Adenosine receptor A1 (Homo sapiens, UniProt P30542).
T2 sequence (P30542 whole entry): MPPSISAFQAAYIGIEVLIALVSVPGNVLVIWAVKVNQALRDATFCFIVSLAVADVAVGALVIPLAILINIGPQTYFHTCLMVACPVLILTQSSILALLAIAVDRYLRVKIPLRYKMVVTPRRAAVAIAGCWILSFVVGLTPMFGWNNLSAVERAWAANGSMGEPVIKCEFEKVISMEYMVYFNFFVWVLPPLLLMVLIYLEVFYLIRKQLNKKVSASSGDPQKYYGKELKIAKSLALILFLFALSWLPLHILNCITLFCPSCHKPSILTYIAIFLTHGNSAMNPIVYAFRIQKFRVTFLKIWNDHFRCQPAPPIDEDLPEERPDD
In words: Displacement of [3]DPCPX from human adenosine A1 receptor expressed in CHO cells. Put shortly: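 Membranes (15 µg) incubated 60 min at 25 °C with 2 nM [3H]DPCPX in 20 mM Hepes, 100 mM NaCl, 10 mM MgCl2, 2 U/mL adenosine deaminase, pH 7.4, plus 6 test concentrations (0.1 nM–1 µM). Nonspecific binding defined with 10 µM (R)-PIA. Filtration on GF/C, 4 ice-cold washes, scintillation counting. Ki from IC50 via Cheng–Prusoff.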

In test [3] the target is T3, Adenosine receptor A2b (Homo sapiens, UniProt P29275).
T3 sequence (P29275 whole entry): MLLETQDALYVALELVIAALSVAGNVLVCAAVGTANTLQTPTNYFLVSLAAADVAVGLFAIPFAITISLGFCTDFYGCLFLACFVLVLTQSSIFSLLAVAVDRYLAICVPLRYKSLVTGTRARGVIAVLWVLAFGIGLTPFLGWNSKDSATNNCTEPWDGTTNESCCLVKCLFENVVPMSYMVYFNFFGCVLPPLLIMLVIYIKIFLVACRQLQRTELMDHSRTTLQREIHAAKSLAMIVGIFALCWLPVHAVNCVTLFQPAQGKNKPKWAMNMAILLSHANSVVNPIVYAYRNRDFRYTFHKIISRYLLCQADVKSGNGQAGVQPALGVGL
In words: Displacement of [3]DPCPX from human adenosine A2B receptor expressed in HEK293 cells. A digest of the protocol:
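Membranes (18 µg) incubated 30 min at 25 °C with 35 nM [3H]DPCPX in 50 mM Tris-HCl, 1 mM EDTA, 10 mM MgCl2, 0.1 mM benzamidine, 2 U/mL adenosine deaminase, pH 6.5, plus six concentrations (0.1 nM–1 µM). Nonspecific binding defined with 400 µM NECA. GF/B filtration, six washes with Tris pH 6.5. Ki via Cheng–Prusoff.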

For test [4], the target named is T4, Adenosine receptor A2a (Homo sapiens, UniProt P29274). In words: Displacement of [3]ZM241385 from human adenosine A2A receptor expressed in HeLa cells. A digest of the protocol:
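10 µg membranes, 3 nM [3H]ZM241385, 30 min at 25 °C in 50 mM Tris-HCl, 1 mM EDTA, 10 mM MgCl2, 2 U/mL adenosine deaminase, pH 7.4. Six test concentrations (0.1 nM–1 µM). Nonspecific binding from 50 µM NECA. GF/C filtration, four ice-cold washes, scintillation counting. Ki via Cheng–Prusoff.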

Test [5] concerns the target T4, Adenosine receptor A2a. In words: Displacement of [3]ZM241385 from human adenosine A2A receptor expressed in HeLa cells at 1 uM. Put shortly:
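At 1 µM test compound: 10 µg membranes, 3 nM [3H]ZM241385, 30 min at 25 °C in Tris/EDTA/MgCl2/adenosine deaminase buffer, pH 7.4. Nonspecific binding from 50 µM NECA. Output is % displacement of specific binding, based on total and nonspecific dpm.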

For test [6], the target named is T5, Adenosine receptor A2b (Homo sapiens) (UniProt P29275).
T5 sequence (whole entry): T3 sequence (P29275 whole entry)
In words: Displacement of [3]DPCPX from human adenosine A2B receptor expressed in HEK293 cells at 1 uM. Put shortly:
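At 1 µM test compound: 18 µg membranes, 35 nM [3H]DPCPX, 30 min at 25 °C, Tris/EDTA/MgCl2/benzamidine/adenosine deaminase buffer pH 6.5. Nonspecific binding from 400 µM NECA. Value expressed as % displacement of specific binding, calculated from total, nonspecific and competed dpm.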

The target in test [7] is T6, Adenosine receptor A3 (Homo sapiens, UniProt P0DMS8).
T6 sequence (P0DMS8 whole entry): T1 sequence (whole entry)
In words: Displacement of [3]NECA from human adenosine A3 receptor expressed in HeLa cells. Put shortly: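 90 µg membranes, 30 nM [3H]NECA, 180 min at 25 °C in 50 mM Tris-HCl, 1 mM EDTA, 5 mM MgCl2, 2 U/mL adenosine deaminase, pH 7.4. Test compound at six concentrations (0.1 nM–1 µM). Nonspecific binding with 100 µM (R)-PIA. GF/B filtration, six washes, scintillation counting. Ki = IC50/(1 + C/KD).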

Test [8] concerns the target T7, Adenosine receptor A1 (Homo sapiens) (UniProt P30542).
T7 sequence (whole entry): T2 sequence (P30542 whole entry)
In words: Displacement of [3]DPCPX from human adenosine A1 receptor expressed in CHO cells at 1 uM. A digest of the protocol: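 Single-point competition at 1 µM test compound: 15 µg membranes, 2 nM [3H]DPCPX, 60 min at 25 °C, Hepes/NaCl/MgCl2/adenosine deaminase buffer pH 7.4. 10 µM (R)-PIA for nonspecific binding. % displacement = (total binding − dpm)×100/(total − nonspecific).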

T4 sequence (P29274 whole entry): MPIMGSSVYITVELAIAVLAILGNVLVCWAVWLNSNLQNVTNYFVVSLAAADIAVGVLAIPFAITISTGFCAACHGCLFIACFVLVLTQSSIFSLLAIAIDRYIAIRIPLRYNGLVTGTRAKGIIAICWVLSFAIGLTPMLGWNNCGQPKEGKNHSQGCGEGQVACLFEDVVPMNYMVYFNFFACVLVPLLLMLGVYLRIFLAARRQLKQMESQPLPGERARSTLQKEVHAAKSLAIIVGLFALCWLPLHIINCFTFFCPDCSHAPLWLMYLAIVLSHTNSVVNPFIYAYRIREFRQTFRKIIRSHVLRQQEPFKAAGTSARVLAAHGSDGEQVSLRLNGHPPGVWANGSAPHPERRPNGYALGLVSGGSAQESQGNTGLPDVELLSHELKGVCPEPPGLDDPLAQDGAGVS

One may read the inhibition as the change of the read-out against control, counted positive when it falls. Lower therefore signals a response near the control. One may read the Ki as a dissociation constant, usually derived from enzyme kinetics or from competition with a known ligand. `COCCCNc1nc2ccccc2n2nc(-c3ccco3)nc12` yielded an inhibition in test [1] of 82%. The Ki in test [2] is 74.1 nM; in test [3], 427 nM; in test [4], 372 nM.
As to `COC(CNc1nc2ccccc2n2nc(-c3ccco3)nc12)OC`, the results for the inhibition in test [1], in test [5] and in test [6] were 55.3%, 20% and 22%, respectively. Moreover, the Ki in test [2] is 575 nM.
The corresponding values for `CCOc1nc2ccccc2n2nc(-c3ccco3)nc12` are 69%, 38%, 34% and 3720 nM.
Turning to `c1coc(-c2nc3c(OCc4ccoc4)nc4ccccc4n3n2)c1`, the Ki was 676 nM in test [7], 537 nM in test [2], 145 nM in test [3] and 575 nM in test [4].
Take `c1coc(CNc2nc3ccccc3n3nc(-c4ccco4)nc23)c1`: the inhibition in test [1] amounted to 57.3%. The Ki in test [2] is 33.1 nM; in test [3], 1740 nM; in test [4], 490 nM.
With `c1ccc(Nc2nc3ccccc3n3nc(-c4ccco4)nc23)cc1`, the inhibition in test [1] was found to be 71.7%; in test [6], 49%. Also, the Ki was 45.7 nM in test [2] and 64.6 nM in test [4].
On to `NCC(O)CNc1nc2ccccc2n2nc(-c3ccco3)nc12` (centres undefined), for which the inhibition was 43% in test [1], 57% in test [5] and 34% in test [6]. For the same compound, in test [2], the affinity, expressed as Ki, was 141 nM.
With `c1ccc(CNc2nc3ccccc3n3nc(-c4ccco4)nc23)cc1`, the inhibition in test [1] came out at 32.6%; in test [6], 24%. The Ki in test [2] was 102 nM; in test [4] it was 302 nM.
`c1ccc(COc2nc3ccccc3n3nc(-c4ccco4)nc23)cc1`: the figures for the inhibition in test [8], in test [5] and in test [6] were 13.8%, 38% and 3%, respectively. Moreover, the affinity in test [7] corresponds to a Ki of 1550 nM.
As to `O=C(Cc1ccccc1)Nc1nc2ccccc2n2nc(-c3ccco3)nc12`, the Ki in test [7] was 100 nM; in test [2] it was 63.1 nM; in test [3], 251 nM; in test [4], 158 nM.
The corresponding values for `Nc1nc2ccccc2n2nc(-c3ccco3)nc12` are 331 nM, 5.62 nM, 13.2 nM and 11.2 nM.
As for `CC(=O)Nc1nc2ccccc2n2nc(-c3ccco3)nc12`, the Ki in test [7] is 251 nM; in test [2], 112 nM; in test [3] it was 251 nM; in test [4], 200 nM.
Regarding `c1coc(COc2nc3ccccc3n3nc(-c4ccco4)nc23)c1`, the inhibition was 55.1% in test [8], 8% in test [5] and 3% in test [6]. Further, in test [7], the Ki was 66.1 nM.
As for `COc1nc2ccccc2n2nc(-c3ccco3)nc12`, the inhibition in test [1] was found to be 57.4%; in test [6] it was 28%. Besides, the Ki was 331 nM in test [2] and 398 nM in test [4].
In the case of `O=C(CCc1ccccc1)Nc1nc2ccccc2n2nc(-c3ccco3)nc12`, the Ki in test [7] was 126 nM; in test [2], 12.6 nM; in test [3] it was 501 nM; in test [4], 63.1 nM.
For `CN(C)c1nc2ccccc2n2nc(-c3ccco3)nc12`, the inhibition was found to be 31.1% in test [8], 50.7% in test [1] and 17% in test [6]. This compound also gave a Ki in test [4] of 309 nM.
In the case of `c1ccc(CCNc2nc3ccccc3n3nc(-c4ccco4)nc23)cc1`, the Ki in test [7] was 372 nM; in test [2], 93.3 nM; in test [4] it was 51.3 nM. Moreover, the inhibition in test [6] turned out to be 46%.
Take `OCCN(CCO)c1nc2ccccc2n2nc(-c3ccco3)nc12`: the inhibition was determined as 51.7% in test [1] and 46% in test [6]. The Ki in test [2] is 58.9 nM; in test [4] it was 110 nM.
For the compound `O=C(Nc1nc2ccccc2n2nc(-c3ccco3)nc12)c1cccs1`, the inhibition in test [1] was found to be 52%; in test [5], 10%; in test [6] it was 21%. The same compound showed an inhibition constant (Ki) in test [2] of 50.1 nM.
As to `CCN(CC)c1nc2ccccc2n2nc(-c3ccco3)nc12`, the inhibition in test [1] was determined as 10.4%. The Ki in test [2] is 135 nM; in test [3], 2400 nM; in test [4], 398 nM.
Regarding `OCCNc1nc2ccccc2n2nc(-c3ccco3)nc12`, the Ki in test [7] was 30.2 nM; in test [2], 3.16 nM; in test [3], 123 nM; in test [4], 63.1 nM.
Regarding `COCCNc1nc2ccccc2n2nc(-c3ccco3)nc12`, the Ki is 437 nM in test [7], 302 nM in test [2] and 3090 nM in test [4]. Further, the inhibition in test [6] came to 32%.
Regarding `CC(O)CNc1nc2ccccc2n2nc(-c3ccco3)nc12` (centres undefined), the Ki in test [7] is 22.9 nM; in test [2], 3.98 nM; in test [3] it was 67.6 nM; in test [4], 47.9 nM.
Regarding `c1coc(-c2nc3c(N4CCNCC4)nc4ccccc4n3n2)c1`, the inhibition in test [8] was 12.3%; in test [1], 26.7%; in test [5], 7%; in test [6], 4%.
For `OCCN1CCN(c2nc3ccccc3n3nc(-c4ccco4)nc23)CC1` the same measures were 24.5%, 24%, 12% and 3%.
As to `O=C(Nc1nc2ccccc2n2nc(-c3ccco3)nc12)c1ccco1`, the Ki in test [7] was 251 nM; in test [2], 200 nM; in test [3], 2510 nM; in test [4] it was 398 nM.
